# Source: ChEMBL document CHEMBL1121461, “Synthesis and diuretic profile of 3-(3-amino-1,2,4-oxadiazol-5-yl)-5-chloro-2,6-pyrazinediamine, an amiloride-type diuretic” (J Med Chem, 1980)
# Where “and” joins values, the source holds several entries; their conditions need not be identical. Identical values can stand only once.
# What was measured:
# [1] = Compound was tested for diuretic activity in sodium content of the 3-h sample was measured by flame photometry; format: ADME, Urine; parameters: unit not given beside the values
# Summary of the method: (§1)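 Rats, four per group (eight in one case), given oral 50 mL/kg 0.2% NaCl load together with test agent by mouth; placed in metabolism cages, urine collected 3 h. Urine volume expressed as % of load; total Na+ and K+ (mequiv × 100) in the 3-h sample by flame photometry. Vehicle controls run alongside; significance p < 0.05, p < 0.01.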
# [2] = species on record: Rattus norvegicus; experiment: Compound was tested for diuretic activity in sodium content of the 3-h sample was measured by flame photometry in rat; format: ADME, organism-based, Urine; parameters: unit not given beside the values; conditions: in vivo; summary of the method: as §1
# [3] = species on record: Rattus norvegicus; experiment: Compound was tested for diuretic activity in potassium content of the 3-h sample was measured by flame photometry in rat; format: ADME, organism-based, Urine; conditions: in vivo
# Summary of the method: (§2)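 Rats, four per dose group, given oral 0.2% NaCl load (50 mL/kg) together with test agent orally; placed in metabolism cages, urine collected 3 h. Na+ and K+ content of the 3-h sample by flame photometry; output as % of load and total mequiv × 100, compared against concurrent controls.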
# [4] = tested on: Rattus norvegicus; experiment: Compound was tested for diuretic activity against peroral dose of 100 mg/kg in rat; format: ADME, organism-based, Urine; parameters: dose 100 mg/kg, route oral; conditions: in vivo, po; summary of the method: as §1
# [5] = tested on: Rattus norvegicus; experiment: Compound was tested for diuretic activity against peroral dose of 10 mg/kg in rat; format: ADME, organism-based, Urine; parameters: dose 10 mg/kg, route oral; conditions: in vivo, po; summary of the method: as §2
# [6] = tested on: Rattus norvegicus; experiment: Compound was tested for diuretic activity against peroral dose of 25 mg/kg in rat; format: ADME, organism-based, Urine; parameters: dose 25 mg/kg, route oral; conditions: in vivo, po; summary of the method: as §1
# [7] = tested on: Rattus norvegicus; experiment: Compound was tested for diuretic activity against peroral dose of 50 mg/kg in rat; format: ADME, organism-based, Urine; parameters: dose 50 mg/kg, route oral; conditions: in vivo, po; summary of the method: as §1
# [8] = tested on: Rattus norvegicus; experiment: Compound was tested for diuretic activity against peroral dose of 5 mg/kg in rat; format: ADME, organism-based, Urine; parameters: dose 5 mg/kg, route oral; conditions: in vivo, po; summary of the method: as §1
# [9] = tested on: Canis familiaris; experiment: Compound was tested for diuretic activity in urine volume in dogs at a dose of 5 mg/kg; format: ADME, organism-based, Canis lupus familiaris; parameters: dose 5 mg/kg; conditions: dog, in vivo
# Summary of the method: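 Six normotensive trained dogs (10.2-17.9 kg), each given a placebo control test before each run. Oral dosing, then 100 mL normal saline injected subcutaneously. Bladder emptied by catheter at onset and 2, 4, 6 h after dosing; dogs in metabolism cages. Total urine volume recorded; Na+ and K+ of an aliquot by flame photometry.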
# [10] = Compound was tested for diuretic activity in potassium content of the 3-h sample was measured by flame photometry; format: ADME, Urine; summary of the method: as §1
# [11] = species on record: Canis familiaris; experiment: Compound was tested for diuretic activity in urine volume in dog; format: ADME, organism-based, Canis lupus familiaris; conditions: in vivo
# Summary of the method: (§3)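 Six normotensive trained dogs (10.2-17.9 kg; five for 10 mg/kg runs), oral dosing at 5 or 10 mg/kg, each preceded by placebo control test. Normal saline 100 mL given subcutaneously right after dosing. Bladder emptied by catheter at onset and 2, 4, 6 h; kept in metabolism cages; total urine volume recorded, Na+ and K+ of aliquot by flame photometry.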
# [12] = species on record: Canis familiaris; experiment: Compound was tested for diuretic activity urine volume in dog; format: ADME, organism-based, Canis lupus familiaris; conditions: in vivo; summary of the method: as §3
Compound,Diuretic activity [1],Diuretic activity [2],Diuretic activity [3],Load [4],Load [5],Load [6],Load [7],Load [8],Load [9],Diuretic activity [10],urine vol [11],urine vol [12]
Nc1noc(-c2nc(Cl)c(N)nc2N)n1,23.5 and 21.2 and 40,24.7 and 33.8 and 42.7 and 41.6,1.1 and 2 and 1.8 and 1.9 and 2.1,100.4%,88.8% and 96.9%,93.3%,103% and 83.9%,81.1%,91% and 76.8%,–,–,–
Cl.N=C(N)NC(=O)c1nc(Cl)c(N)nc1N.O.O [AMILORIDE HYDROCHLORIDE],33.6 and 24.9 and 27.9 and 32.9,38 [middle of 4 runs],1.5 and 1.7 and 1.6 and 1.1,59.7%,96.8%,82.1%,64.9% and 76.2%,94%,–,1.1 and 1.4 and 1.7,91.2%,88.2%
